Test results taken from ChEMBL document CHEMBL1641580, “Identification of 3-phenylaminoquinolinium and 3-phenylaminopyridinium salts as new agents against opportunistic fungal pathogens” (Bioorg Med Chem, 2011).
≈ marks a conversion by molar mass, not a printed value. Calls of active or inactive are those of the source. The calls are words filed in the database; no cut-off is given here.

Key:
Candida albicans [1] = assay: Fungicidal activity against Candida albicans ATCC 90028 at 20 ug/mL; type: functional, organism-based
Candida albicans [2] = assay: Antifungal activity against Candida albicans ATCC 90028 assessed as inhibition of fungal growth at 20 ug/mL by alamar blue assay; type: functional, organism-based
Outline: (§1)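 Broth microdilution modified from NCCLS. DMSO stocks serially diluted in saline and plated in duplicate. Inoculum set by 0.5 McFarland standard. Media: C. albicans in SDB or RPMI 1640; C. neoformans in SDB; A. fumigatus in RPMI-1640 + 5% Alamar Blue. Highest final concentration 20 µg/mL. Plates read before and after incubation by fluorescence 544ex/590em (A. fumigatus) or OD 630 nm. IC50 from percent growth vs concentration.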

Aspergillus fumigatus [3] = assay: Antifungal activity against Aspergillus fumigatus ATCC 90906 assessed as inhibition of fungal growth at 20 ug/mL by alamar blue assay; type: functional, organism-based; outline: as §1
Cryptococcus neoformans [4] = assay: Antifungal activity against Cryptococcus neoformans ATCC 90113 assessed as inhibition of fungal growth by alamar blue assay; type: functional, organism-based; outline: as §1
Cryptococcus neoformans [5] = assay: Fungicidal activity against Cryptococcus neoformans ATCC 90113; type: functional
[6] = Cytotoxicity against african green monkey Vero cells after 48 hrs by neutral red assay; type: cell-based; conditions: chlorocebus sabaeus, read-out: TC50
Outline: (§2)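 Vero kidney fibroblasts seeded at 25,000 cells/well and grown 24 h, then exposed to samples up to 20 µg/ml for 48 h. Viable cells measured by neutral red assay. IC50 taken from growth-inhibition vs concentration curves. DMSO served as vehicle control.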

Cryptococcus neoformans [7] = assay: Antifungal activity against Cryptococcus neoformans ATCC 90113 by microscopy; type: functional
Outline: (§3)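 Modified NCCLS microdilution. Samples in DMSO serially diluted in saline and tested in duplicate against inocula standardized to 0.5 McFarland. Highest final concentration 20 µg/mL. MIC read visually as the lowest concentration with no detectable growth (for Alamar Blue wells, no blue-to-pink change).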

Candida albicans [8] = assay: Antifungal activity against Candida albicans ATCC 90028 at 20 ug/mL by microscopy; type: functional, organism-based
Outline: as §3, with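 “McFarland. Broths: C. albicans SDB or RPMI 1640; C. neoformans SDB; A. fumigatus YM broth.” for “McFarland.”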

Cryptococcus neoformans [9] = assay: Antifungal activity against Cryptococcus neoformans ATCC 90113 assessed as inhibition of fungal growth at 20 ug/mL by alamar blue assay; type: functional, organism-based; outline: as §1
Aspergillus fumigatus [10] = assay: Fungicidal activity against Aspergillus fumigatus ATCC 90906 at 20 ug/mL; type: functional, organism-based
Cryptococcus neoformans [11] = assay: Antifungal activity against Cryptococcus neoformans ATCC 90113 at 20 ug/mL by microscopy; type: functional, organism-based
Outline: as §3, with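 “McFarland. Broths: C. albicans SDB or RPMI 1640; C. neoformans SDB; A. fumigatus YM broth.” for “McFarland.”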

Aspergillus fumigatus [12] = assay: Antifungal activity against Aspergillus fumigatus ATCC 90906 at 20 ug/mL by microscopy; type: functional, organism-based
Outline: as §3, with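 “McFarland. Broths: C. albicans SDB or RPMI 1640; C. neoformans SDB; A. fumigatus YM broth.” for “McFarland.”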

Cryptococcus neoformans [13] = assay: Fungicidal activity against Cryptococcus neoformans ATCC 90113 at 20 ug/mL; type: functional, organism-based
Vero = assay: Cytotoxicity against african green monkey Vero cells at 20 ug/mL after 48 hrs by neutral red assay; type: cell-based; conditions: chlorocebus sabaeus; outline: as §2
[14] = Cytotoxicity against african green monkey Vero cells; type: cell-based; conditions: chlorocebus sabaeus, read-out: TC50 (the source's name); outline: as §2
Aspergillus fumigatus [15] = assay: Antifungal activity against Aspergillus fumigatus ATCC 90906 by microscopy; type: functional
Outline: as §3, with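 “McFarland. Broths: C. albicans SDB or RPMI 1640; C. neoformans SDB; A. fumigatus YM broth.” for “McFarland.”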

Candida albicans [16] = assay: Fungicidal activity against Candida albicans ATCC 90028; type: functional
Aspergillus fumigatus [17] = assay: Fungicidal activity against Aspergillus fumigatus ATCC 90906; type: functional
Aspergillus fumigatus [18] = assay: Antifungal activity against Aspergillus fumigatus ATCC 90906 assessed as inhibition of fungal growth by alamar blue assay; type: functional, organism-based; conditions: Aspergillus fumigatus, ATCC 90906; read-out: IC50; outline: as §1
Candida albicans [19] = assay: Antifungal activity against Candida albicans ATCC 90028 by microscopy; type: functional
Outline: as §3, with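 “McFarland. Broths: C. albicans SDB or RPMI 1640; C. neoformans SDB; A. fumigatus YM broth.” for “McFarland.”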

Candida albicans [20] = assay: Antifungal activity against Candida albicans ATCC 90028 assessed as inhibition of fungal growth by alamar blue assay; type: functional, organism-based; outline: as §1
Cryptococcus neoformans [21] = assay: Antifungal activity against Cryptococcus neoformans at 20 ug/mL

| Compound | Activity (Candida albicans [1]) | inhibition (Candida albicans [2]) | inhibition (Aspergillus fumigatus [3]) | IC50 (Cryptococcus neoformans [4]) [µg/mL] | MFC (Cryptococcus neoformans [5]) [µg/mL] | CC50 at 48 h [6] [µg/mL] | MIC (Cryptococcus neoformans [7]) [µg/mL] | Activity (Candida albicans [8]) | inhibition (Cryptococcus neoformans [9]) | Activity (Aspergillus fumigatus [10]) | Activity (Cryptococcus neoformans [11]) | Activity (Aspergillus fumigatus [12]) | Activity (Cryptococcus neoformans [13]) | Activity (Vero) | MIC (Candida albicans [19]) [µg/mL] | IC50 (Candida albicans [20]) [µg/mL] | other results |
| --- | --- | --- | --- | --- | --- | --- | --- | --- | --- | --- | --- | --- | --- | --- | --- | --- | --- |
| C[n+]1cccc(N(CCCCCC2CCCCC2)c2cccc(C#N)c2)c1.[I-] | inactive | inactive | inactive | 3.5 | 5 | > 10 | 5 | inactive | – | – | – | – | – | – | – | – | – |
| C[n+]1cc(Nc2cccc(Cl)c2)cc2ccccc21.[I-] | inactive | inactive | inactive | – | – | – | – | inactive | inactive | inactive | inactive | inactive | inactive | Non-toxic | – | – | – |
| C[n+]1cccc(Nc2ccccc2)c1.[I-] | – | – | – | – | – | – | – | – | – | – | – | – | – | Non-toxic | – | – | – |
| C[C@@H]1[C@H](O)[C@@H](C)/C=C/C=C/C=C/C=C/C=C/C=C/C=C/[C@H](O[C@@H]2O[C@H](C)[C@@H](O)[C@H](N)[C@@H]2O)C[C@@H]2O[C@](O)(C[C@@H](O)C[C@@H](O)[C@H](O)CC[C@@H](O)C[C@@H](O)CC(=O)O[C@H]1C)C[C@H](O)[C@H]2C(=O)O [AMPHOTERICIN B] | – | – | – | 1.3 (≈ 1.41 µM) | 1 (≈ 1.08 µM) | 7.6 (≈ 8.22 µM) | – | – | – | – | – | – | – | – | 0.6 (≈ 0.649 µM) | – | CC50 [14]: 7.6 µg/mL (≈ 8.22 µM); MIC (Aspergillus fumigatus [15]): 1.3 µg/mL (≈ 1.41 µM); MFC (Candida albicans [16]): 1.3 µg/mL (≈ 1.41 µM); MFC (Aspergillus fumigatus [17]): 5 µg/mL (≈ 5.41 µM); IC50 (Aspergillus fumigatus [18]): 0.7 µg/mL (≈ 0.758 µM) |
| COc1ccc(N(CCCCCC2CCCCC2)c2ccc[n+](C)c2)cc1.[I-] | – | – | inactive | 1.4 | 2.5 | > 10 | 2.5 | – | – | – | – | – | – | – | 10 | 5.1 | MFC (Candida albicans [16]): 20 µg/mL |
| C[n+]1cc(Nc2ccc(Cl)cc2)cc2ccccc21.[I-] | inactive | inactive | inactive | – | – | – | – | inactive | inactive | inactive | inactive | inactive | inactive | Non-toxic | – | – | – |
| C[n+]1cc(Nc2ccccc2)cc2ccccc21.[I-] | inactive | inactive | inactive | – | – | – | – | inactive | inactive | inactive | inactive | inactive | inactive | Non-toxic | – | – | – |
| C[n+]1cccc(N(CCCCCC2CCCCC2)c2ccccc2)c1.[I-] | inactive | inactive | – | 1.5 | 2.5 | > 10 | 2.5 | inactive | – | inactive | – | inactive | – | – | 20 | 8.3 | IC50 (Aspergillus fumigatus [18]): 19.7 µg/mL |
| C[n+]1cccc(N(CCCCCC2CCCCC2)c2ccc(F)cc2)c1.[I-] | inactive | inactive | inactive | 1.4 | 2.5 | > 10 | 2.5 | inactive | – | inactive | – | inactive | – | – | 20 | 9.6 | – |
| C[n+]1cccc(N(CCCCCC2CCCCC2)c2ccc(C#N)cc2)c1.[I-] | – | – | inactive | 2.6 | 5 | > 10 | 5 | – | – | – | – | – | – | – | 20 | 19 | MFC (Candida albicans [16]): > 20 µg/mL |
| C[n+]1cc(Nc2ccccc2Cl)cc2ccccc21.[I-] | inactive | inactive | inactive | – | – | – | – | inactive | inactive | inactive | inactive | inactive | inactive | Non-toxic | – | – | – |
| C[n+]1c2ccccc2cc2[n-]c3ccccc3c21 [CRYPTOLEPINE] | – | – | – | – | – | – | 20 (≈ 86.1 µM) | – | – | – | – | – | – | – | – | 20 (≈ 86.1 µM) | CC50 [14]: 3.2 µg/mL (≈ 13.8 µM); MIC (Cryptococcus neoformans [21]): 12.5 µg/mL (≈ 53.8 µM) |
